How the values were obtained:
[1] = molecular target: T1, Phosphatidylinositol 4,5-bisphosphate 3-kinase catalytic subunit alpha isoform (Homo sapiens, UniProt P42336); experiment: Inhibition of N-terminal His-6-tagged full length human PI3Kalpha expressed in baculovirus-infected sf9 cells after 30 mins by TR-FRET assay
In short: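 IC50 is the mean of at least three independent experiments, each run in duplicate. Typical variation was below 20%.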

[2] = system: Phosphatidylinositol 4,5-bisphosphate 3-kinase catalytic subunit alpha isoform (Homo sapiens), P42336 [Y836A]; experiment: Ratio of PI103 IC50 to compound IC50 for full length human PI3Kalpha Y836A mutant
Chain of Phosphatidylinositol 4,5-bisphosphate 3-kinase catalytic subunit alpha isoform (Homo sapiens), P42336 [Y836A] (P42336 whole entry Y836A, canonical isoform): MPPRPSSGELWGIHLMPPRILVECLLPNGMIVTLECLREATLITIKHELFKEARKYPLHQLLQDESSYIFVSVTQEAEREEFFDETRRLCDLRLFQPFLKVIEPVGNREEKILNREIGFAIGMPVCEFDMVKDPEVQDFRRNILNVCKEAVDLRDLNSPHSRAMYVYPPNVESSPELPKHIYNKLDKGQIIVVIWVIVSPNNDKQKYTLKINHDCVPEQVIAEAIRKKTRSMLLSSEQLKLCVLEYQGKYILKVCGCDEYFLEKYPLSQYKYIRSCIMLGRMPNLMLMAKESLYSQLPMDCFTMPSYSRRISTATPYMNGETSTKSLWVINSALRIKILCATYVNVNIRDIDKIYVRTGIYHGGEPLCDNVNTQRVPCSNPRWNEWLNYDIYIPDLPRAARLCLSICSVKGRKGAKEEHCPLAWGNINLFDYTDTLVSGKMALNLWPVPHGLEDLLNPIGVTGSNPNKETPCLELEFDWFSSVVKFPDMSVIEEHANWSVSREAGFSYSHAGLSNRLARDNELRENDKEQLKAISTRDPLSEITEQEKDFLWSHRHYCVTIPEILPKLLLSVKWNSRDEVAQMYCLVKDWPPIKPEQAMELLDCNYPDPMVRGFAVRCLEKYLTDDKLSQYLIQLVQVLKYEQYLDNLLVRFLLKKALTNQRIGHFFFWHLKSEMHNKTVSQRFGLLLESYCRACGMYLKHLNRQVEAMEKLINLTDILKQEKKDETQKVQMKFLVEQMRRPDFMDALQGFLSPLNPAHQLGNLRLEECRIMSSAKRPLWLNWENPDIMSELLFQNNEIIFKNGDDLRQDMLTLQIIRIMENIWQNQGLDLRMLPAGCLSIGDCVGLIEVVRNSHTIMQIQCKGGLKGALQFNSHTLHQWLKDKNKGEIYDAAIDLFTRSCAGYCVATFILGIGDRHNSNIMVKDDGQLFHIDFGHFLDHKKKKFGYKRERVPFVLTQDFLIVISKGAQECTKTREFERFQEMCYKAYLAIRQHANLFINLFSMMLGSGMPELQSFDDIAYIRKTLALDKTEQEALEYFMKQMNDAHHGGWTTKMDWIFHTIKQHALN
In short: (§1)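 Inhibitor IC50s were determined against wild-type PI3Kα and the M772A, D810A and Y836A mutants. The mutants were expressed and purified in-house. […] Fold change is the PI103 IC50 divided by the compound IC50 on the same enzyme form.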

[3] = system: Phosphatidylinositol 4,5-bisphosphate 3-kinase catalytic subunit alpha isoform (Homo sapiens), P42336 [D810A]; experiment: Ratio of PI103 IC50 to compound IC50 for full length human PI3Kalpha D810A mutant; in short: as §1
Chain of Phosphatidylinositol 4,5-bisphosphate 3-kinase catalytic subunit alpha isoform (Homo sapiens), P42336 [D810A] (P42336 whole entry D810A, canonical isoform): as the sequence (P42336 whole entry Y836A, canonical isoform) above, with D810A, A836Y counted along it

[4] = system: Phosphatidylinositol 4,5-bisphosphate 3-kinase catalytic subunit alpha isoform (Homo sapiens), P42336 [M772A]; experiment: Ratio of PI103 IC50 to compound IC50 for full length human PI3Kalpha M772A mutant; in short: as §1
Chain of Phosphatidylinositol 4,5-bisphosphate 3-kinase catalytic subunit alpha isoform (Homo sapiens), P42336 [M772A] (P42336 whole entry M772A, canonical isoform): as the sequence (P42336 whole entry Y836A, canonical isoform) above, with M772A, A836Y counted along it

[5] = molecular target: T1, Phosphatidylinositol 4,5-bisphosphate 3-kinase catalytic subunit alpha isoform; experiment: Ratio of PI103 IC50 to compound IC50 for full length human PI3Kalpha; in short: as §1
[6] = molecular target: Phosphatidylinositol 4,5-bisphosphate 3-kinase catalytic subunit alpha isoform (Homo sapiens, UniProt P42336, Y836A); experiment: Inhibition of GST-tagged full length human PI3Kalpha Y836A mutant expressed in baculovirus-infected sf9 cells after 30 mins by TR-FRET assay
Chain of Phosphatidylinositol 4,5-bisphosphate 3-kinase catalytic subunit alpha isoform (Homo sapiens, UniProt P42336, Y836A) (P42336 whole entry Y836A, canonical isoform): as the sequence (P42336 whole entry Y836A, canonical isoform) above
In short: (§2)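 Each mutant PI3Kα was expressed and purified in-house. IC50 is the mean of at least three independent experiments, each run in duplicate.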

[7] = molecular target: Phosphatidylinositol 4,5-bisphosphate 3-kinase catalytic subunit alpha isoform (Homo sapiens, UniProt P42336, M772A); experiment: Inhibition of GST-tagged full length human PI3Kalpha M772A mutant expressed in baculovirus-infected sf9 cells after 30 mins by TR-FRET assay; in short: as §2
Chain of Phosphatidylinositol 4,5-bisphosphate 3-kinase catalytic subunit alpha isoform (Homo sapiens, UniProt P42336, M772A) (P42336 whole entry M772A, canonical isoform): as the sequence (P42336 whole entry Y836A, canonical isoform) above, with M772A, A836Y counted along it

[8] = molecular target: Phosphatidylinositol 4,5-bisphosphate 3-kinase catalytic subunit alpha isoform (Homo sapiens, UniProt P42336, D810A); experiment: Inhibition of GST-tagged full length human PI3Kalpha D810A mutant expressed in baculovirus-infected sf9 cells after 30 mins by TR-FRET assay; in short: as §2
Chain of Phosphatidylinositol 4,5-bisphosphate 3-kinase catalytic subunit alpha isoform (Homo sapiens, UniProt P42336, D810A) (P42336 whole entry D810A, canonical isoform): as the sequence (P42336 whole entry Y836A, canonical isoform) above, with D810A, A836Y counted along it

T1 sequence (P42336 whole entry, canonical isoform): as the sequence (P42336 whole entry Y836A, canonical isoform) above, with A836Y counted along it

IC50 [1] [nM]	Structure (SMILES)	further results
40.9	Oc1cc(F)cc(-c2nc(N3CCOCC3)c3oc4ncccc4c3n2)c1	–
20.6	Nc1cc(O)cc(-c2nc(N3CCOCC3)c3oc4ncccc4c3n2)c1	–
1210	Oc1cc(Br)cc(-c2nc(N3CCOCC3)c3oc4ncccc4c3n2)c1	–
990	Oc1cc(Cl)cc(-c2nc(N3CCOCC3)c3oc4ncccc4c3n2)c1	–
> 10000	Cc1cc(O)cc(-c2nc(N3CCOCC3)c3oc4ncccc4c3n2)c1	–
> 10000	Oc1cc(-c2nc(N3CCOCC3)c3oc4ncccc4c3n2)cc(C(F)(F)F)c1	–
> 10000	O=[N+]([O-])c1cc(O)cc(-c2nc(N3CCOCC3)c3oc4ncccc4c3n2)c1	–

Structure (SMILES)	IC50 [1] [nM]	further results
Oc1cc(O)cc(-c2nc(N3CCOCC3)c3oc4ncccc4c3n2)c1	5.9	Ratio IC50 [2]: 5.7; Ratio IC50 [3]: 1.2; Ratio IC50 [4]: 19.4; Ratio IC50 [5]: 3; IC50 [6]: 140 nM; IC50 [7]: 53.4 nM; IC50 [8]: 61.3 nM
